{"source": "ChEMBL document CHEMBL2202986", "about": "“Guaianolide sesquiterpene lactones, a source to discover agents that selectively inhibit acute myelogenous leukemia stem and progenitor cells” (J Med Chem, 2012)", "key": {"[1]": {"test_system": "Mus musculus", "assay": "Toxicity in BALB/c mouse assessed as pathological changes in lung at 1000 mg/kg, po administered as single dose by hematoxylin-eosin staining method", "assay_type": "organism-based", "set-up": "dose 1000 mg/kg, route oral", "details": "in vivo; call rule not given here", "procedure,_shortened": "(§1)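 BALB/c mice, 16 in total (8 male, 8 female). DMAMCL was given by gavage as an aqueous solution, either 1000 mg/kg once or 500 mg/kg every day for seven doses. Controls were untreated and water-vehicle mice. Mice were killed 1 week after dosing. Heart, liver, spleen, lung and kidney were fixed in 10% neutral-buffered formalin, paraffin-embedded, cut into 3 μm sections, H&E-stained and examined microscopically for gross morphology.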"}, "[2]": {"test_system": "Mus musculus", "assay": "Toxicity in BALB/c mouse assessed as pathological changes in spleen at 1000 mg/kg, po administered as single dose by hematoxylin-eosin staining method", "assay_type": "organism-based", "set-up": "dose 1000 mg/kg, route oral", "details": "in vivo", "procedure,_shortened": "as §1"}, "[3]": {"test_system": "Mus musculus", "assay": "Toxicity in BALB/c mouse assessed as pathological changes in liver at 1000 mg/kg, po administered as single dose by hematoxylin-eosin staining method", "assay_type": "organism-based", "set-up": "dose 1000 mg/kg, route oral", "details": "in vivo", "procedure,_shortened": "as §1"}, "[4]": {"assay": "Antitumor activity against human leukemia stem/progenitor cells xenografted in NOD/SCID mouse assessed as survival time at 100 mg/kg, po qd administered every other day total of seven doses starting from 8 weeks post grafting (reference value: 43 days)", "assay_type": "functional", "procedure,_shortened": "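NOD/SCID mice were sublethally irradiated (280cGay), then 6−10 h later given primary AML M5 patient cells via tail vein in PBS. From 8 weeks postinoculation, aqueous solution was given orally at 100 mg/kg every other day for seven doses. Survival was followed, Kaplan−Meier, n = 6 per treated group and n = 7 untreated controls. Survivors at day 85 had bone marrow analysed for human CD45⁺CD33⁺ cells.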"}, "[5]": {"assay": "Volume of distribution in mouse at 100 mg/kg, iv", "assay_type": "ADME, organism-based", "set-up": "dose 100 mg/kg, route intravenous", "details": "in vivo", "procedure,_shortened": "(§2)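 Male Kunming mice (20 2 g) were fasted 12 h with water available. An aqueous solution was dosed po (150 mg/kg) or iv (100 mg/kg), n = 5 per route. Blood was drawn from the orbital veins at set times to measure DMAMCL and released MCL. Parameters come from a noncompartmental model and are given as mean with SD.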"}, "[6]": {"test_system": "Mus musculus", "assay": "Volume of distribution in mouse at 150 mg/kg, po", "assay_type": "ADME, organism-based", "set-up": "dose 150 mg/kg, route oral", "details": "in vivo", "procedure,_shortened": "as §2"}, "[7]": {"assay": "Mean retention time (0 to t) in mouse at 150 mg/kg, po", "assay_type": "ADME, organism-based", "set-up": "dose 150 mg/kg, route oral", "details": "in vivo", "procedure,_shortened": "(§3)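 Male Kunming mice (20 2 g), fasted 12 h before dosing with water available, given DMAMCL as an aqueous solution po (n = 5). Blood was drawn from the orbital veins at set times. Plasma DMAMCL and MCL were followed, and parameters came from noncompartmental analysis.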"}, "[8]": {"assay": "AUC (0 to infinity) in mouse at 150 mg/kg, po", "assay_type": "ADME, organism-based", "set-up": "dose 150 mg/kg, route oral, time infinity", "details": "plasma", "procedure,_shortened": "as §3"}, "[9]": {"assay": "Cytotoxicity against human leukemia stem/progenitor cells assessed as viable CD34+ cells at 5 uM after 18 hrs by annexin-V labeling-based flow cytometry", "assay_type": "functional, CD34+ cell", "procedure,_shortened": "(§4)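 Primary leukemia cells from AML patient blood were treated for 18 h in serum-free IMDM, then stained with CD34-APC and CD38-PECy7 for 30 min. After washing in cold PBS, cells were labelled with Annexin-V–FITC/PI for 15 min at room temperature and read by flow cytometry. Viability of total and CD34⁺ cells was normalized to untreated controls (mean, SD).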"}, "[10]": {"assay": "Cytotoxicity against human leukemia stem/progenitor cells assessed as cell viability at 5 uM after 18 hrs by annexin-V labeling-based flow cytometry", "assay_type": "functional", "details": "in the assay text read “leukemia cells” for “leukemia stem/progenitor cells”, read-out: Activity", "procedure,_shortened": "as §4"}, "[11]": {"test_system": "HL-60", "assay": "Cytotoxicity against human HL60 cells after 18 hrs by annexin-V labeling-based flow cytometry", "assay_type": "functional, cell-based", "details": "HL-60, 18 h"}, "[12]": {"assay": "Drug degradation in HEPES buffer at pH 7.4 assessed as release of MCL up to 8 hrs", "assay_type": "physicochemical", "details": "pH 7.4, 8 h", "procedure,_shortened": "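A 20 μL aliquot of prodrug solution was added to 980 μL HEPES buffer (pH 7.4, or below 5.0) and incubated at 37 °C. Samples were withdrawn over time, and prodrug and released parent were quantified by HPLC (mean, SD, n = 4).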"}, "[13]": {"test_system": "Mus musculus", "assay": "Toxicity in BALB/c mouse assessed as pathological changes in spleen at 500 mg/kg, po administered every day for 7 days by hematoxylin-eosin staining method", "details": "in vivo, 168 h"}}}
{"smiles": "CC1=C2CC[C@@](C)(O)[C@@H]2[C@H]2OC(=O)[C@@H](CN(C)C)[C@@H]2CC1.Cl", "note": "[DIMETHYLAMINOMICHELIOLIDE HYDROCHLORIDE]", "values": [{"measurement": "Activity", "setting": "[1]", "result": "Non-toxic"}, {"measurement": "Activity", "setting": "[2]", "result": "Non-toxic"}, {"measurement": "Activity", "setting": "[3]", "result": "Non-toxic"}, {"measurement": "Survival", "setting": "[4]", "result": 63, "unit": "days"}, {"measurement": "Vd", "setting": "[5]", "result": 88.2, "unit": "L/kg"}, {"measurement": "Vd", "setting": "[6]", "result": 47.38, "unit": "L/kg"}, {"measurement": "MRT last", "setting": "[7]", "result": 8.85, "unit": "h"}, {"measurement": "AUC(0-inf)", "setting": "[8]", "result": 50300, "unit": "ng·h/mL"}, {"measurement": "Activity", "setting": "[9]", "result": 72.9, "unit": "%"}, {"measurement": "viability at 5 µM", "setting": "[10]", "result": 77.6, "unit": "%"}, {"measurement": "IC50", "setting": "[11]", "result": 17.2, "unit": "µM"}, {"measurement": "Drug degradation", "setting": "[12]", "result": "Active"}, {"measurement": "Activity", "setting": "[13]", "result": "Non-toxic"}]}
